Experimental data published in paper PMC3900310 (Annals of Clinical and Translational Neurology, 2013).
Where two headings read alike, the source gives them in different places.

Assays:
recombinant ROCK1 = recombinant ROCK1 (Homo sapiens, UniProt Q13464); experiment: Recombinant ROCK1 radiometric enzyme assay; assay type: biochemical; conditions: concentrations up to 10 μmol/L, recombinant enzyme system
[1] = Systemic physiological parameters; assay type: in vivo, mice; conditions: 200 mg/kg
[2] = tested on: cortical perfusion during dMCAO; experiment: Distal middle cerebral artery occlusion; assay type: in vivo, mice; conditions: 200 mg/kg 90 min before dMCAO, laser speckle flowmetry
Method in brief: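 Male mice (25–30 g) given test compound or vehicle (0.4% methylcellulose) by orogastric gavage. […] Mice were intubated, mechanically ventilated and femoral-artery catheterized for blood pressure and blood sampling. Cortical perfusion was imaged by laser speckle through intact skull. Per-pixel CBF was taken relative to preischemic baseline. Areas with residual CBF ≤20%, 21–30% and 31–40% were thresholded.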

ROCK1 = conditions: read-out: ROCK1 IC50; cited from earlier work
[3] = Pharmacokinetic study: plasma and brain concentrations after oral gavage; assay type: in vivo, mice; conditions: for AUC(0-t) / Cmax / k el: male, C57BL/6, mouse, po
Method in brief: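 Male mice received 100 or 200 mg/kg twice daily by orogastric gavage, five doses. Each time point, from just before the last dose, used a separate group (n = 5). Jugular blood went into K3 EDTA tubes and was spun at 1000 g for 3 min at 4°C. Brains were harvested after saline perfusion. Samples were stored at −80°C and assayed by high-resolution MS. Noncompartmental analysis used best-fit λz, plus one-compartment zero- or first-order models. Brain/plasma exposure was taken as the AUC ratio.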

[4] = tested on: focal cerebral ischemia (permanent fMCAO)
endothelial cells = conditions: cited from earlier work
[5] = tested on: focal cerebral ischemia (transient fMCAO)
[6] = healthy volunteers; ref Surface Logix, Brighton, MA; cited from earlier work
recombinant ROCK2 = recombinant ROCK2 (Homo sapiens, UniProt O75116); experiment: Recombinant ROCK2 radiometric enzyme assay; assay type: biochemical; conditions: versus ATP (Fig. 1B)
Sequence of recombinant ROCK2 (O75116 92-354 limits assumed): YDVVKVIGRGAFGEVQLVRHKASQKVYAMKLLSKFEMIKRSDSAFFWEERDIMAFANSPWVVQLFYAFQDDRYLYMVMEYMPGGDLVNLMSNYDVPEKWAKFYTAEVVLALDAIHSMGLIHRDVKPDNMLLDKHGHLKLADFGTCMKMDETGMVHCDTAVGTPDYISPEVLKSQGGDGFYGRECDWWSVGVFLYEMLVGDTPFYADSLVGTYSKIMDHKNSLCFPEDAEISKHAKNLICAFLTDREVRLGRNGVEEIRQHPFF

ROCK2 = conditions: read-out: ROCK2 IC50; cited from earlier work
[7] = tested on: ROCK activity (MYPT1 phosphorylation); experiment: MYPT1 Thr696 phosphorylation in brain and heart after systemic administration; assay type: in vivo, mice; conditions: 10 mg/kg, intraperitoneal
[8] = plasma, one-compartment first-order kinetic absorption model, 100 mg/kg
[9] = permanent ischemia, 1 h postischemic onset, 200 mg/kg, sacrifice at 24 h
[10] = aged (12 months) mice, 1 h postischemic onset, 200 mg/kg
[11] = diabetic (db/db) mice, 1 h postischemic onset, 200 mg/kg
[12] = dose response, 24 h preischemic onset, 100 mg/kg every 12 h
[13] = dose response, 24 h preischemic onset, 200 mg/kg every 12 h
[14] = dose response, 24 h preischemic onset, 300 mg/kg every 12 h
[15] = female mice, 1 h postischemic onset, 200 mg/kg
[16] = therapeutic window, 1 h postischemic onset, 200 mg/kg
[17] = therapeutic window, 3 h postischemic onset, 200 mg/kg
[18] = therapeutic window, 6 h postischemic onset, 200 mg/kg

Sequence of recombinant ROCK1 (Q13464 76-338 limits assumed): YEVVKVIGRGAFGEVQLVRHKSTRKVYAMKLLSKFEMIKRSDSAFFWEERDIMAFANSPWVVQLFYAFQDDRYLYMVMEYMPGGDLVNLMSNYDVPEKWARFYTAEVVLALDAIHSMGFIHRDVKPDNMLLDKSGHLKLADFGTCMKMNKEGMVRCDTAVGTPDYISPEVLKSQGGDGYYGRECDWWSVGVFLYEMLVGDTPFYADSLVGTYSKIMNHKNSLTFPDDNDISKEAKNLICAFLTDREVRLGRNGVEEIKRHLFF

**Q.** With `CC(C)NC(=O)COc1cccc(-c2nc(Nc3ccc4[nH]ncc4c3)c3ccccc3n2)c1` [KD025] as the molecule, how does the “effect on ROCK1 enzymatic activity” value (recombinant ROCK1) read?
**A.** little effect

**Q.** What about the “arterial blood pressure lower compared with vehicle” value [1] of the same molecule?
**A.** 8%

**Q.** And the HR ([1]; N = 5 mice, mean ± SEM)?
**A.** 618 ± 19 bpm

**Q.** What about the pCO2 ([1]; N = 5 mice, mean ± SEM) of the same molecule?
**A.** 29 ± 2 mmHg

**Q.** And the pO2 ([1]; N = 5 mice, mean ± SEM)?
**A.** 135 ± 13 mmHg

**Q.** What about the BP ([1]; N = 5 mice, mean ± SEM, P = 0.06 versus vehicle) of the same molecule?
**A.** 77 ± 3 mmHg

**Q.** And the pH ([1]; arterial, N = 5 mice, mean ± SEM)?
**A.** 7.36 ± 0.02

**Q.** And the “area of perfusion defect versus vehicle” value [2]?
**A.** significantly reduced

**Q.** What about the IC50 (ROCK1) of the same molecule?
**A.** 24 µM

**Q.** And the “λ2 (slope of the log-linear terminal phase)” value ([3]; brain, non-compartmental analysis, 100 mg/kg every 12 h, five doses, oral gavage)?
**A.** 0.31 1/h

**Q.** And the “A (absorption)” value ([3]; brain, one-compartment first-order kinetic absorption model, 100 mg/kg)?
**A.** 0.67 µg/mL

**Q.** And the AUC(0-t) ([3]; brain, 100 mg/kg)?
**A.** 2280 ng·h/mL

**Q.** And the Cmax ([3]; brain, 100 mg/kg)?
**A.** 540 ng/mL

**Q.** And the k el ([3]; brain, 100 mg/kg)?
**A.** 8.89e-05 s⁻¹

**Q.** And the AUC(0-t) ([3]; plasma, 100 mg/kg)?
**A.** 42300 ng·h/mL

**Q.** And the Cmax ([3]; plasma, 100 mg/kg)?
**A.** 7280 ng/mL

**Q.** And the k el ([3]; plasma, 100 mg/kg)?
**A.** 5e-05 s⁻¹

**Q.** And the “A (absorption)” value [3, 8]?
**A.** 9.16 µg/mL

**Q.** And the “Ka (absorption rate constant)” value [3, 8]?
**A.** 2.23 h⁻¹

**Q.** And the V [3, 8]?
**A.** 11.90 L

**Q.** What about the “efficacy on infarct volume in permanent ischemia” value ([4]; 200 mg/kg starting 1 h after permanent fMCAO, infarct volume at 24 h) of the same molecule?
**A.** lost its efficacy

**Q.** What about the Mortality [4, 9] of the same molecule?
**A.** 6/15

**Q.** And the Weight loss [4, 9]?
**A.** 3.5 ± 0.3 g

**Q.** And the “tissue loss in the ipsilateral hemisphere versus vehicle” value ([5]; 200 mg/kg twice a day for 36 h starting 1 h after ischemia onset, measured 4 weeks after ischemia)?
**A.** significantly reduced

**Q.** What about the “efficacy on infarct volume” value ([5]; 200 mg/kg, treatment started 6 h after ischemia onset) of the same molecule?
**A.** completely lost

**Q.** And the infarct volume reduction ([5]; 200 mg/kg, treatment starting 1 h after onset of fMCAO)?
**A.** 34%

**Q.** What about the infarct volume reduction ([5]; 200 mg/kg, treatment starting 3 h after onset of fMCAO) of the same molecule?
**A.** 26%

**Q.** And the adverse effects observed ([5]; 300 mg/kg dose level)?
**A.** increased incidence of vomiting and respiratory difficulties

**Q.** What about the infarct volume reduction ([5]; aged (12 months) male mice, 200 mg/kg starting 1 h after fMCAO) of the same molecule?
**A.** 34%

**Q.** What about the Mortality [5, 10] of the same molecule?
**A.** 2/8

**Q.** And the Weight loss [5, 10]?
**A.** 3.4 ± 0.6 g

**Q.** And the Mortality [5, 11]?
**A.** 0/8

**Q.** And the Weight loss [5, 11]?
**A.** 3.8 ± 0.3 g

**Q.** And the Mortality [5, 12]?
**A.** 0/6

**Q.** And the Weight loss [5, 12]?
**A.** 4.3 ± 0.6 g

**Q.** What about the Mortality [5, 13] of the same molecule?
**A.** 1/8

**Q.** And the Weight loss [5, 13]?
**A.** 3.5 ± 0.4 g

**Q.** And the Mortality [5, 14]?
**A.** 2/9

**Q.** And the Weight loss [5, 14]?
**A.** 4.5 ± 0.5 g

**Q.** And the infarct volume reduction ([5]; female mice, 200 mg/kg starting 1 h after fMCAO)?
**A.** 42%

**Q.** What about the Mortality [5, 15] of the same molecule?
**A.** 0/9

**Q.** What about the Weight loss [5, 15] of the same molecule?
**A.** 3.5 ± 0.4 g

**Q.** And the “effect on infarct volume in combination with atorvastatin” value ([5]; mouse, in vivo)?
**A.** did not show an additive or synergistic effect

**Q.** What about the “therapeutic window of efficacy” value ([5]; mouse, in vivo) of the same molecule?
**A.** at least 3 h

**Q.** What about the “neurological deficits, 5-point scoring system” value ([5]; preischemic treatment, assessed at 48 h prior to sacrifice) of the same molecule?
**A.** ameliorated

**Q.** And the Mortality [5, 16]?
**A.** 1/9

**Q.** And the Weight loss [5, 16]?
**A.** 5.7 ± 0.2 g

**Q.** What about the Mortality [5, 17] of the same molecule?
**A.** 0/15

**Q.** What about the Weight loss [5, 17] of the same molecule?
**A.** 5.2 ± 0.2 g

**Q.** What about the Mortality [5, 18] of the same molecule?
**A.** 1/8

**Q.** And the Weight loss [5, 18]?
**A.** 5.6 ± 0.3 g

**Q.** What about the “incidence of hemorrhagic transformation, semi-quantitative grading” value ([5]; transient fMCAO model (Fig. S1)) of the same molecule?
**A.** did not detect an increase

**Q.** And the infarct volume reduction ([5]; type 2 diabetic db/db mice, 200 mg/kg starting 1 h after fMCAO)?
**A.** 32%

**Q.** What about the “side effects in phase I study” value [6] of the same molecule?
**A.** no major side effects

**Q.** What about the “mode of ROCK2 inhibition” value (recombinant ROCK2) of the same molecule?
**A.** competitive with ATP

**Q.** For `O=c1[nH]ccc2c(S(=O)(=O)N3CCCNCC3)cccc12` [hydroxyfasudil], which “ROCK activity measured by MYPT1 phosphorylation, relative to effect of KD025” value [7] is on record?
**A.** comparable
